Data taken from ChEMBL document CHEMBL4422685, “Design, synthesis and evaluation of a series of 5-methoxy-2,3-naphthalimide derivatives as AcrB inhibitors for the reversal of bacterial resistance” (Bioorg Med Chem Lett, 2019).

What was measured:
[1] = target: T1, Multidrug efflux pump subunit AcrB (Escherichia coli (strain K12)) (UniProt P31224); experiment: Inhibition of AcrB in wild-type drug-resistant Escherichia coli […] assessed as potentiation of erythromycin-induced antimicrobial activity by measuring erythromycin MIC at 128 ug/ml by checkerboard titration method (reference value: 64 ug/ml)
T1 sequence (whole entry): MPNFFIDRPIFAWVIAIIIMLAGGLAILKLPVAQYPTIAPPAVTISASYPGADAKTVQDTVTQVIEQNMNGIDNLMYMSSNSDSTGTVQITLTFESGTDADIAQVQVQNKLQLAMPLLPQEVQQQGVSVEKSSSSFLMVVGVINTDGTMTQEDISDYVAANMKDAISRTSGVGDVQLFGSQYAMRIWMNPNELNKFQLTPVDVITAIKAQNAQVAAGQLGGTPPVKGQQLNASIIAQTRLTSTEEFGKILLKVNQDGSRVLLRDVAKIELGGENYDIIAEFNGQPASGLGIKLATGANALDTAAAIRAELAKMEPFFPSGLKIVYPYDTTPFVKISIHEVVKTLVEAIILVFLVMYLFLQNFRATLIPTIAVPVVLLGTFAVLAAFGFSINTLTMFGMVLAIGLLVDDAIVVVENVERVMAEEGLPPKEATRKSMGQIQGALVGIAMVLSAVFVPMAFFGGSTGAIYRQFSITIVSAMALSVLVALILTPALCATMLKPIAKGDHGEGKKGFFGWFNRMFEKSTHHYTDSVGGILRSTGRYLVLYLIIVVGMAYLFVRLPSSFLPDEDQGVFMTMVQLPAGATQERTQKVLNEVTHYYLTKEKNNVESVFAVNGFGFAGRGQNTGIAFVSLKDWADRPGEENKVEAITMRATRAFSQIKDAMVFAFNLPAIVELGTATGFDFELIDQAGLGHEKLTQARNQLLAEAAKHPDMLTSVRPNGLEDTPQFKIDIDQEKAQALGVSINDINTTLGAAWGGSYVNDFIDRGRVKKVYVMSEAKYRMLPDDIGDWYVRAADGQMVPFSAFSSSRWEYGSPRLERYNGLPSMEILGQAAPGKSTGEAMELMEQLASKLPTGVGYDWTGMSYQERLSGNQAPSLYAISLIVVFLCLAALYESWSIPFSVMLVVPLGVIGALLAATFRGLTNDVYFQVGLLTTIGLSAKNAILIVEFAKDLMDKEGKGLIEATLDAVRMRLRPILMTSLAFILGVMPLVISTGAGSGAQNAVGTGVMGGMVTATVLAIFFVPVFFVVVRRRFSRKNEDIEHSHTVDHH

[2] = target: T1, Multidrug efflux pump subunit AcrB (Escherichia coli (strain K12)); experiment: Inhibition of AcrB in wild-type drug-resistant Escherichia coli […] assessed as potentiation of erythromycin-induced antimicrobial activity by measuring erythromycin MIC at 32 ug/ml by checkerboard titration method (reference value: 64 ug/ml)
[3] = target: T1, Multidrug efflux pump subunit AcrB (Escherichia coli (strain K12)); experiment: Inhibition of AcrB in wild-type drug-resistant Escherichia coli […] assessed as potentiation of tetraphenyl phosphonium chloride-induced antimicrobial activity by measuring tetraphenyl phosphonium chloride MIC at 16 ug/ml by checkerboard titration method (reference value: 1024 ug/ml)
[4] = target: T1, Multidrug efflux pump subunit AcrB (Escherichia coli (strain K12)); experiment: Inhibition of AcrB in wild-type drug-resistant Escherichia coli […] assessed as potentiation of tetraphenyl phosphonium chloride-induced antimicrobial activity by measuring tetraphenyl phosphonium chloride MIC at 8 ug/ml by checkerboard titration method (reference value: 1024 ug/ml)
[5] = target: T1, Multidrug efflux pump subunit AcrB (Escherichia coli (strain K12)); experiment: Inhibition of AcrB in wild-type drug-resistant Escherichia coli […] assessed as potentiation of levofloxacin-induced antimicrobial activity by measuring levofloxacin MIC at 32 ug/ml by checkerboard titration method (reference value: 0.063 ug/ml)
[6] = target: T1, Multidrug efflux pump subunit AcrB (Escherichia coli (strain K12)); experiment: Inhibition of AcrB in wild-type drug-resistant Escherichia coli […] assessed as potentiation of chloramphenicol-induced antimicrobial activity by measuring chloramphenicol MIC at 8 ug/ml by checkerboard titration method (Rvb =16 ug/ml)
[7] = system: Escherichia coli; experiment: Toxicity against wild-type drug-resistant Escherichia coli […] at 128 ug/ml; type: organism-based; settings: in vivo
How it was run: (§1)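 MIC determination against wild-type resistant E. coli BW25113 and an isogenic acrB-deleted strain; highest concentration tested 128 mg/L.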

[8] = target: T1, Multidrug efflux pump subunit AcrB (Escherichia coli (strain K12)); experiment: Inhibition of AcrB in wild-type drug-resistant Escherichia coli […] assessed as potentiation of levofloxacin-induced antimicrobial activity by measuring levofloxacin MIC at 16 ug/ml by checkerboard titration method (reference value: 0.063 ug/ml)
[9] = target: T1, Multidrug efflux pump subunit AcrB (Escherichia coli (strain K12)); experiment: Inhibition of AcrB in wild-type drug-resistant Escherichia coli […] assessed as potentiation of chloramphenicol-induced antimicrobial activity by measuring chloramphenicol MIC at 64 ug/ml by checkerboard titration method (Rvb =16 ug/ml)
[10] = target: T1, Multidrug efflux pump subunit AcrB (Escherichia coli (strain K12)); experiment: Inhibition of AcrB in wild-type drug-resistant Escherichia coli […] assessed as potentiation of erythromycin-induced antimicrobial activity by measuring erythromycin MIC at 64 ug/ml by checkerboard titration method (reference value: 64 ug/ml)
[11] = target: T1, Multidrug efflux pump subunit AcrB (Escherichia coli (strain K12)); experiment: Inhibition of AcrB in wild-type drug-resistant Escherichia coli […] assessed as potentiation of tetraphenyl phosphonium chloride-induced antimicrobial activity by measuring tetraphenyl phosphonium chloride MIC at 128 ug/ml by checkerboard titration method (reference value: 1024 ug/ml)
[12] = target: T1, Multidrug efflux pump subunit AcrB (Escherichia coli (strain K12)); experiment: Inhibition of AcrB in wild-type drug-resistant Escherichia coli […] assessed as potentiation of levofloxacin-induced antimicrobial activity by measuring levofloxacin MIC at 64 ug/ml by checkerboard titration method (reference value: 0.063 ug/ml)
[13] = system: Escherichia coli; experiment: Disruption of Escherichia coli inner membrane integrity at 128 ug/ml after 10 mins by DiOC2(3) probe based fluorescence assay; type: ADME, organism-based; settings: in vivo
How it was run: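 Bacterial suspensions pre-exposed to compound for 10 min, then DiOC2(3) added and fluorescence followed to plateau. Cells re-energized with 0.5% glucose; membrane potential (inside negative) read as fluorescence rise to plateau, then collapsed with the proton ionophore CCCP. Untreated cells run alongside.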

[14] = target: T1, Multidrug efflux pump subunit AcrB (Escherichia coli (strain K12)); experiment: Inhibition of AcrB in wild-type drug-resistant Escherichia coli […] assessed as potentiation of erythromycin-induced antimicrobial activity by measuring erythromycin MIC at 8 ug/ml by checkerboard titration method (reference value: 64 ug/ml)
[15] = system: Escherichia coli; experiment: Toxicity against AcrB deficient Escherichia coli AcrB lacking at 128 ug/ml; type: organism-based; settings: in vivo; how it was run: as §1
[16] = target: T1, Multidrug efflux pump subunit AcrB (Escherichia coli (strain K12)); experiment: Inhibition of AcrB in wild-type drug-resistant Escherichia coli […] assessed as potentiation of tetraphenyl phosphonium chloride-induced antimicrobial activity by measuring tetraphenyl phosphonium chloride MIC at 32 ug/ml by checkerboard titration method (reference value: 1024 ug/ml)
[17] = target: T1, Multidrug efflux pump subunit AcrB (Escherichia coli (strain K12)); experiment: Inhibition of AcrB in wild-type drug-resistant Escherichia coli […] assessed as potentiation of tetraphenyl phosphonium chloride-induced antimicrobial activity by measuring tetraphenyl phosphonium chloride MIC at 64 ug/ml by checkerboard titration method (reference value: 1024 ug/ml)
[18] = target: T1, Multidrug efflux pump subunit AcrB (Escherichia coli (strain K12)); experiment: Inhibition of AcrB in wild-type drug-resistant Escherichia coli […] assessed as potentiation of levofloxacin-induced antimicrobial activity by measuring levofloxacin MIC at 8 ug/ml by checkerboard titration method (reference value: 0.063 ug/ml)

Row | SMILES | MIC [1] | MIC [2] | MIC [3] | MIC [4] | MIC [5] | MIC [6] | Activity [7] | MIC [8] | MIC [9] | MIC [10] | MIC [11] | MIC [12] | Activity [13] | MIC [14] | Activity [15] | MIC [16] | MIC [17] | MIC [18]
1 | COc1cccc2cc3c(cc12)C(=O)N(Cc1ccccc1)C3=O | 16 µg/mL | 32 µg/mL | 1020 µg/mL | 1020 µg/mL | 0.063 µg/mL | 16 µg/mL | Non-Toxic | 0.063 µg/mL | 16 µg/mL | 32 µg/mL | 512 µg/mL | 0.063 µg/mL | Non-Toxic | 32 µg/mL | Non-Toxic | 1020 µg/mL | 1020 µg/mL | 0.063 µg/mL
2 | COc1ccccc1CN1C(=O)c2cc3cccc(OC)c3cc2C1=O | 64 µg/mL | 64 µg/mL | 1020 µg/mL | 1020 µg/mL | 0.0039 µg/mL | 16 µg/mL | Non-Toxic | 0.0039 µg/mL | 16 µg/mL | 64 µg/mL | 512 µg/mL | 0.0019 µg/mL | Non-Toxic | 64 µg/mL | Non-Toxic | 1020 µg/mL | 1020 µg/mL | 0.016 µg/mL
3 | COc1cccc2cc3c(cc12)C(=O)N(C1CCCC1)C3=O | 8 µg/mL | 32 µg/mL | 1020 µg/mL | 1020 µg/mL | 0.063 µg/mL | 16 µg/mL | Non-Toxic | 0.063 µg/mL | 16 µg/mL | 16 µg/mL | 1020 µg/mL | 0.063 µg/mL | Non-Toxic | 64 µg/mL | Non-Toxic | 1020 µg/mL | 1020 µg/mL | 0.063 µg/mL
